In data set [1] the test system is Rattus norvegicus. Put plainly: Plasma free concentration in Sprague-Dawley rat at 3 mg/kg, po after 1 to 3 hrs by LC/MS/MS analysis. To be noted: in vivo. The class given is ADME, organism-based. The arrangement: dose 3 mg/kg, route oral.
In data set [2] the target is T1, Corticotropin-releasing factor receptor 1 (Rattus norvegicus, UniProt P35353).
T1 sequence (P35353 whole entry): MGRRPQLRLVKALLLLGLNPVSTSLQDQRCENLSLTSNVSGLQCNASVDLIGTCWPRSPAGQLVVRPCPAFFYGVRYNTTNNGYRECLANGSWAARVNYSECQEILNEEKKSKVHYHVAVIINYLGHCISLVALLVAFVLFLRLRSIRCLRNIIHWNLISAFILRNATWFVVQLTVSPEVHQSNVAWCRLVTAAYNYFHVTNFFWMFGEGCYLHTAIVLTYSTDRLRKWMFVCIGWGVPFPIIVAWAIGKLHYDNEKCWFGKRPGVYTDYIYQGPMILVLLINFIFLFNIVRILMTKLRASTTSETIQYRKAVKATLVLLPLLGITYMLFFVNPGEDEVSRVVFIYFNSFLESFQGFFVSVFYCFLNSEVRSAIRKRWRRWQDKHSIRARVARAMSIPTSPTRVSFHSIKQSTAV
Put plainly: Displacement of [125I]Tyr-o-CRF from CRF1 receptor in rat frontal cortex homogenate by binding titration assay. It is filed as tissue-based. (In general: In a radioligand displacement assay an active substance lowers the binding of a labelled ligand.)

Data set [3] is described as follows: Displacement of [125I]sauvagine from CRF2 receptor in porcine choroid plexus homogenate by binding titration assay. The class given is tissue-based, Sus scrofa. In a few lines:
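Porcine choroid plexus homogenate; inhibition of [125I]-sauvagine binding measured in a titration format.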

The nature of data set [4]: Cmax in Sprague-Dawley rat at 10 mg/kg, po dosed as aqueous suspension of Labrafil M 1944CS/DMAC/polysorbate 80, 85:10:5 (v/v) after 2 to 4 hrs by LC/MS/MS analysis. To be noted: in vivo. It is filed as ADME, organism-based. The arrangement: dose 10 mg/kg, route oral.
Data set [5] is described as follows: Metabolic stability in human liver microsomes assessed as compound remaining at 3 uM after 10 mins by HPLC/UV/MS analysis. The class given is ADME, Microsome. To be noted: read-out: Stability. In general terms: Liver microsomes are a subcellular fraction often used to study metabolism.
Data set [6] in a line: AUC in Beagle dog at 3 mg/kg, po dosed as aqueous suspension of Labrafil M 1944CS/DMAC/polysorbate 80, 85:10:5 (v/v) after 0.25 to 24 hrs by LC/MS/MS analysis. The arrangement: time upper 24 hr, time lower 0.25 hr, dose 3 mg/kg, route oral. The class given is ADME, organism-based, Canis lupus familiaris. To be noted: plasma. In a few lines:
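Oral solution dosing at 3 mg/kg in Labrafil M 1944CS/DMAC/polysorbate 80, 85:10:5 (v/v), at 1 mL/kg, in fasted male beagle dogs (n = 2). Samples were acetonitrile-precipitated with internal standard and measured by LC/MS/MS using selected reaction monitoring in positive ion mode.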

Data set [7] is described as follows: AUC in Sprague-Dawley rat at 10 mg/kg, po dosed as aqueous suspension of 1% polysorbate 80 in 0.5% methylcellulose after 0.25 to 24 hrs by LC/MS/MS analysis. It is filed as ADME, organism-based. The arrangement: time upper 24 hr, time lower 0.25 hr, dose 10 mg/kg, route oral. To be noted: in vivo.
Data set [8] has as its system Liver microsomes. In words: Metabolic stability in NADPH-fortified human liver microsomes assessed as pyrazinone oxidation metabolite formation at 10 uM after 30 mins by HPLC/UV/MS analysis. The class given is ADME, Microsome. To be noted: 0.5 h. In outline: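 Pooled rat or human liver microsomes 1 mg/mL, 10 μM substrate, 100 mM potassium phosphate pH 7.4, 37 °C, started with NADPH-regenerating system (1.3 mM NADP+, 3.3 mM glucose-6-phosphate, 3.3 mM MgCl2, 0.5 U/mL G6PDH); GSH 5 mM in trapping runs. Sampled 0 and 30 min, acetonitrile quench; abundance as UV peak area (330–340 nm) fraction of all drug-related components by HPLC/UV/MS.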

Data set [9] has as its system Rattus norvegicus. In words: Ex vivo receptor occupancy of CRF1 receptor in Sprague-Dawley rat brain parietal assessed as inhibition of [125I]sauvagine binding at 3 mg/kg, po after 90 mins by autoradiography. It is filed as functional. To be noted: 1.5 h.

Broadly, the IC50 is the concentration at which inhibition is half-maximal. Usually Cmax stands for the maximum level reached in the sampled fluid or tissue. As a reminder, the AUC is the area under the concentration-time curve, a measure of exposure. Higher therefore signals high exposure. What is called inhibition in vivo is the share of the control response that was lost under treatment.

With `COC[C@H](C1CC1)n1cc(C#N)nc(Nc2cc(C)c(OC(F)F)nc2C)c1=O`, the “Cp(f)” value in [1] is reported as 5 nM. Moreover, the IC50 was 0.86 nM in data set [2] and over 10000 nM in data set [3]. The same compound returned a Cmax in data set [4] of 1600 nM. In data set [5], the remaining at 10 min, 3 µM was 74%. For the same compound, the figures for the AUC in data set [6] and in [7] were 17 µM·h and 4.1 µM·h, respectively. The Activity in [8] is under 1%. In addition, in data set [9], the inhibition in vivo at 3 mg/kg turned out to be 80%.

These data come from ChEMBL document CHEMBL1154735, “A strategy to minimize reactive metabolite formation: discovery of (S)-4-(1-cyclopropyl-2-methoxyethyl)-6-[6-(difluoromethoxy)-2,5-dimethylpyridin-3-ylamino]-5-oxo-4,5-dihydropyrazine-2-carbonitrile as a potent, orally bioavailable corticotropin-releasing factor-1 receptor antagonist” (J Med Chem, 2009).
